One data set addresses Histone deacetylase 4 (Homo sapiens, UniProt P56524). The data set can be described thus: Inhibition of human recombinant HDAC4. In a few lines: (§1)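 Recombinant HDAC isoforms incubated with acetyl-lysine tripeptide–AMC substrate (mimics histone H4 K12), or trifluoroacetyl-lysine-AMC for class IIa enzymes, each substrate at its Km; trypsin cleavage of deacetylated product releases fluorescent AMC. IC50 from two experiments in duplicate, mean ± SD.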

The species named for the next data set is Mus musculus. Put plainly: Inhibition of HDAC in mouse primary forebrain neurons assessed as acetylation of histone H3 lysine 9 at 92.5 uM after 24 hrs by immunofluorescence assay.
In another data set the target is Histone deacetylase 2 (Homo sapiens, UniProt Q92769). Put plainly: Inhibition of human recombinant HDAC2. In a few lines:
as §1

The next data set concerns the target Histone deacetylase 1 (Homo sapiens, UniProt Q13547). The data set can be described thus: Inhibition of human recombinant HDAC1. In outline: as §1
The next data set has as its target Histone deacetylase 9 (Homo sapiens, UniProt Q9UKV0). The data set can be described thus: Inhibition of human recombinant HDAC9. In a few lines: as §1
Data set [1] concerns the target T1, Protein deacetylase HDAC6 (Homo sapiens) (UniProt Q9UBN7).
T1 sequence (whole entry): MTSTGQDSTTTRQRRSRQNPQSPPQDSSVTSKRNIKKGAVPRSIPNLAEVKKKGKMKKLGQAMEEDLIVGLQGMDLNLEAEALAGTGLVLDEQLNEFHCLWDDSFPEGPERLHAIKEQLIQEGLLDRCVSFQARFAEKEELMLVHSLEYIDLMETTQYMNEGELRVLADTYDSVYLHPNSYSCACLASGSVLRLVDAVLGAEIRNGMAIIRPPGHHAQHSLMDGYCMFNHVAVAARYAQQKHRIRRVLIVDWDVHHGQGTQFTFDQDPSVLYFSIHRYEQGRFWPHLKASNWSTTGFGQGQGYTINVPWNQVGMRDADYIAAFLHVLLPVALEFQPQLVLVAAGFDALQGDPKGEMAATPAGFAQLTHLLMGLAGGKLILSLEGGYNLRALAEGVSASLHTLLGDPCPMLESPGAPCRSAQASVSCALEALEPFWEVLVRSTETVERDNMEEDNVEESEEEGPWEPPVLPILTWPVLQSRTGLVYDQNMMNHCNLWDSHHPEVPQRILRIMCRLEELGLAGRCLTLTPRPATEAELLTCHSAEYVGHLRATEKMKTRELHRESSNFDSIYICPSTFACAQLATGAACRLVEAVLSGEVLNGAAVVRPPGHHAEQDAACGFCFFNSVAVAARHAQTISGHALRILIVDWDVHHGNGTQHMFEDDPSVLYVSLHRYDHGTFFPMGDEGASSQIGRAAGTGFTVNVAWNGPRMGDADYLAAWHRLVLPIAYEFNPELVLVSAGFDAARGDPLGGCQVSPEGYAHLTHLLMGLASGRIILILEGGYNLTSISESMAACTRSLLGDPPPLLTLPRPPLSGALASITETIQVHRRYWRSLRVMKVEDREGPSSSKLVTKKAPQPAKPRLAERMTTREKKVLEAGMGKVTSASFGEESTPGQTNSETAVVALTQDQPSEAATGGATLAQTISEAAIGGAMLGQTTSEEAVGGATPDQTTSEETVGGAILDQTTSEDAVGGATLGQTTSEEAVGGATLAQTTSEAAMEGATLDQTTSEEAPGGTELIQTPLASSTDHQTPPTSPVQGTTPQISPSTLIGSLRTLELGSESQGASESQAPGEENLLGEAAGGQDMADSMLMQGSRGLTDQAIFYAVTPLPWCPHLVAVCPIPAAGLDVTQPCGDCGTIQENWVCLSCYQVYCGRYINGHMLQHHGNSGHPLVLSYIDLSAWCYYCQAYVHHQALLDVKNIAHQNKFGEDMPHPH
The data set can be described thus: Inhibition of HDAC6 in human HeLa cells assessed as acetylation of tubulin after 24 hrs by immunofluorescence assay. Type of data set: cell-based. In a few lines:
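HeLa cells treated 24 h at the indicated doses; tubulin acetylation quantified by immunofluorescence.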

The next data set deals with T2, Histone deacetylase 8 (Homo sapiens, UniProt Q9BY41).
T2 sequence (Q9BY41 whole entry): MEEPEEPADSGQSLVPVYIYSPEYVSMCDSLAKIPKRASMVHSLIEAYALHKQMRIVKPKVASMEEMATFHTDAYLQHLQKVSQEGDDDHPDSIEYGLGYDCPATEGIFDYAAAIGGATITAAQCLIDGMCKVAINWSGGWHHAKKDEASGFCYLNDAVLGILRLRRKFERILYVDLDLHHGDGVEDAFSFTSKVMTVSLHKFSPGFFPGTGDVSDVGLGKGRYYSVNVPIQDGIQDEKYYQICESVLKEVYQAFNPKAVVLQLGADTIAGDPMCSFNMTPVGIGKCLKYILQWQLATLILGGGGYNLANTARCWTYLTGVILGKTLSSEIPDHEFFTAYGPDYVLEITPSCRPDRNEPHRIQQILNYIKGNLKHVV
Put plainly: Inhibition of human recombinant HDAC8. In outline: as §1

The target in another data set is Histone deacetylase 5 (Homo sapiens, UniProt Q9UQL6). Put plainly: Inhibition of human recombinant HDAC5. In outline:
as §1

The target of data set [2] is T3, Protein deacetylase HDAC6 (Homo sapiens, UniProt Q9UBN7).
T3 sequence (Q9UBN7 whole entry): T1 sequence (whole entry)
Put plainly: Inhibition of human recombinant HDAC6. In outline: as §1

The target of a further data set is T4, Histone deacetylase 7 (Homo sapiens, UniProt Q8WUI4).
T4 sequence (Q8WUI4 whole entry): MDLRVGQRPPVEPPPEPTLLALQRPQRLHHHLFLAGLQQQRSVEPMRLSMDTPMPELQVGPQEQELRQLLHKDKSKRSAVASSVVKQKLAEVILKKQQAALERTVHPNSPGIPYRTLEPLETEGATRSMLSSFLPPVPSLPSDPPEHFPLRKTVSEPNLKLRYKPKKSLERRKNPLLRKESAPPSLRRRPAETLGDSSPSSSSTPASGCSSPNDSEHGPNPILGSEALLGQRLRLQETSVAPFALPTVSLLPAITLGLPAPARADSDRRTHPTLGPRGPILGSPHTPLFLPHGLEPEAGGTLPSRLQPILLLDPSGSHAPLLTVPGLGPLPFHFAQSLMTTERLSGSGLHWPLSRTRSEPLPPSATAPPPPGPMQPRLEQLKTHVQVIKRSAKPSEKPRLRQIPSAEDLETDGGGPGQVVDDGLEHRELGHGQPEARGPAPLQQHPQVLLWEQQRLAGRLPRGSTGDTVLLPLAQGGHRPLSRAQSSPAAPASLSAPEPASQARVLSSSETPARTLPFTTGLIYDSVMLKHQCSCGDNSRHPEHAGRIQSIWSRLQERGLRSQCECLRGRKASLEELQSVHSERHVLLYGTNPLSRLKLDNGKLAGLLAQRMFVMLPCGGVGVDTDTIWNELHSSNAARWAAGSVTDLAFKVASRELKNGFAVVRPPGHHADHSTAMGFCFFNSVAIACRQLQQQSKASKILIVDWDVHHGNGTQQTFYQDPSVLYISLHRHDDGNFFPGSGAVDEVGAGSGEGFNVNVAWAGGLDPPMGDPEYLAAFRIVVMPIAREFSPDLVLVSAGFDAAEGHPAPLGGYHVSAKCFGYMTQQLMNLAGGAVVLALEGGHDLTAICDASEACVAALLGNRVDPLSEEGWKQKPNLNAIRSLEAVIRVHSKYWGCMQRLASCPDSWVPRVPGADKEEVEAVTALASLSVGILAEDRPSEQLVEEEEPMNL
The data set can be described thus: Inhibition of human recombinant HDAC7.

For a further data set, the target named is Histone deacetylase 3 (Homo sapiens, UniProt O15379). Put plainly: Inhibition of human recombinant HDAC3. In outline:
as §1

The species named for data set [3] is Xenopus laevis. Put plainly: Induction of developmental deffects in frog embryos assessed as heart looping and pigment deffects at 2 mM after 18 hrs. The class given is organism-based. The settings on record: in vivo, 2000 µM. In outline: (§2)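 Xenopus laevis embryos exposed in the whole-organism development assay at 2 mM and scored morphologically for loss of anterior structures, shortened anterior–posterior axis, and heart looping and pigment defects; compared with untreated embryos.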

For data set [4], the species on record is Xenopus laevis. Put plainly: Induction of developmental deffects in frog embryos assessed as loss of anterior structures at 2 mM after 18 hrs. The settings on record: in vivo, 2000 µM. Type of data set: organism-based. In a few lines: as §2
Data set [5] is filed under the species Xenopus laevis. Put plainly: Induction of developmental deffects in frog embryos assessed as shortening of anterior-posterior axis at 2 mM after 18 hrs. Type of data set: organism-based. The following applies: in vivo, 2000 µM. In outline:
as §2

pIC50: −log10 of the molar value. Calls of active or inactive are those of the source. The rule behind the calls is not given here. Where only a bound is given, the exact number is not on record here.

Sequence of Histone deacetylase 4 (P56524 whole entry, canonical isoform): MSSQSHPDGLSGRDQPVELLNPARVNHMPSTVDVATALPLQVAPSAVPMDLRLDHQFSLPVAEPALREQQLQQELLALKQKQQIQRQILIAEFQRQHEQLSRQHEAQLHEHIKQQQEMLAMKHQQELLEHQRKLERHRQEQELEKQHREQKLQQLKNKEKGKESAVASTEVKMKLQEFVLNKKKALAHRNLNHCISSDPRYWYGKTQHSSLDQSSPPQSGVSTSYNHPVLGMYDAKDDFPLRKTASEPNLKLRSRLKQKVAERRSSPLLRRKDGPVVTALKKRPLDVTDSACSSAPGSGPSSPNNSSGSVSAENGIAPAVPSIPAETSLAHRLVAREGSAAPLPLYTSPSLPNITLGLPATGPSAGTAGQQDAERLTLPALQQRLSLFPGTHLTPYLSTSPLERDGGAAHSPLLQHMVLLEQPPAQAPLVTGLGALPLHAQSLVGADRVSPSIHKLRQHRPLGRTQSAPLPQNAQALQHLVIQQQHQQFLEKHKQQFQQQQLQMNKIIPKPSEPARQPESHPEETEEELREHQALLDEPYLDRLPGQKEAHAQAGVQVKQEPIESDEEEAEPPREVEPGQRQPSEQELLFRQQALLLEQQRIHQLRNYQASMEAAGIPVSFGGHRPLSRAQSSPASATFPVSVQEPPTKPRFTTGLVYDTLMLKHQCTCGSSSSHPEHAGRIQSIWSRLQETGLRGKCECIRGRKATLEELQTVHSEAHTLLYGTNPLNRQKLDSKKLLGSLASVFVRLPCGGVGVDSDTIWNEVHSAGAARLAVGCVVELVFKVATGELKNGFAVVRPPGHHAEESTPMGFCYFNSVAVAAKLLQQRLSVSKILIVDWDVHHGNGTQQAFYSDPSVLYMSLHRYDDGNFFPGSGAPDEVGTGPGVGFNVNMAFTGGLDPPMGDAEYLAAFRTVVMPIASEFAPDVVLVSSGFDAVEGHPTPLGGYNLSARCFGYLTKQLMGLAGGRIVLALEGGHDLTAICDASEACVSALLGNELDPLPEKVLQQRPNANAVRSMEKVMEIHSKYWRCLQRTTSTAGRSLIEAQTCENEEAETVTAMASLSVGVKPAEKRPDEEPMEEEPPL
Sequence of Histone deacetylase 2 (Q92769 whole entry): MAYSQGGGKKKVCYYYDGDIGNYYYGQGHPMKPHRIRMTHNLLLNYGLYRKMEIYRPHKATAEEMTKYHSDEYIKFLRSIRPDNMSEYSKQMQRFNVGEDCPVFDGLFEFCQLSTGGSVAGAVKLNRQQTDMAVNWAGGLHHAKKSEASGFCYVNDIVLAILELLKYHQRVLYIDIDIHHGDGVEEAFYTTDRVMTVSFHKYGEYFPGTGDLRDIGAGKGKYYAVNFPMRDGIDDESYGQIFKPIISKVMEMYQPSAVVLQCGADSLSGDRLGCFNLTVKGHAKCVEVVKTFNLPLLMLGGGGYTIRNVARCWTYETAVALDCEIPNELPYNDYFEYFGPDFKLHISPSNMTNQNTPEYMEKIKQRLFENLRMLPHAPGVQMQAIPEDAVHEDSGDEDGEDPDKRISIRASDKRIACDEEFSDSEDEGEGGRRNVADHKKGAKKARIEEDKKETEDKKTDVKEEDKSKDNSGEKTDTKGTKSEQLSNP
Sequence of Histone deacetylase 9 (Q9UKV0 whole entry): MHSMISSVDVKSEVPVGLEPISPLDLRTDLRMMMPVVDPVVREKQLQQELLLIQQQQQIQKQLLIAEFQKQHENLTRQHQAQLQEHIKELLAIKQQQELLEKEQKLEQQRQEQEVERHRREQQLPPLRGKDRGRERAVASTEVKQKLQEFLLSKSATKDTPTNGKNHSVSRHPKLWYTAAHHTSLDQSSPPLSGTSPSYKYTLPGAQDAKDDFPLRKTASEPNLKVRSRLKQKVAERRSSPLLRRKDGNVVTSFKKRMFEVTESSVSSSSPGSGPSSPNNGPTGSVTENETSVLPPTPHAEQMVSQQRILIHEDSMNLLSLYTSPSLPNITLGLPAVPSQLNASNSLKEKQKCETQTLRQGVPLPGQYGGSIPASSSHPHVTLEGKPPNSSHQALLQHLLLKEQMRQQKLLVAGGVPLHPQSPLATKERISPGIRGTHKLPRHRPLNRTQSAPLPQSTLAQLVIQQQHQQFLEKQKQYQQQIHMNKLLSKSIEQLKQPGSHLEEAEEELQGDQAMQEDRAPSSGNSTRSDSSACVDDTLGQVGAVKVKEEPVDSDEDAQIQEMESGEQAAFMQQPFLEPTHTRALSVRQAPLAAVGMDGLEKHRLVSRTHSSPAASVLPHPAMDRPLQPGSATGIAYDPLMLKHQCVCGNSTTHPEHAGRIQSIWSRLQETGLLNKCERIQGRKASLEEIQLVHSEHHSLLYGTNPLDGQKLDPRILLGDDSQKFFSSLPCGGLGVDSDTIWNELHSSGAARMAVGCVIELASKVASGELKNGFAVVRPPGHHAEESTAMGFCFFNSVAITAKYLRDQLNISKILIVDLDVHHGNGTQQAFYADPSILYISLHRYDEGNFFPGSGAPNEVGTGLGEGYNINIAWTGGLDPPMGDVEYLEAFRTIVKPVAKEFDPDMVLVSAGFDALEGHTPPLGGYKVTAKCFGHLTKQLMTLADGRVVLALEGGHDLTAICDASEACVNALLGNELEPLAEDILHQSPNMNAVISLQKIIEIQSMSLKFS
Sequence of Histone deacetylase 5 (Q9UQL6 whole entry): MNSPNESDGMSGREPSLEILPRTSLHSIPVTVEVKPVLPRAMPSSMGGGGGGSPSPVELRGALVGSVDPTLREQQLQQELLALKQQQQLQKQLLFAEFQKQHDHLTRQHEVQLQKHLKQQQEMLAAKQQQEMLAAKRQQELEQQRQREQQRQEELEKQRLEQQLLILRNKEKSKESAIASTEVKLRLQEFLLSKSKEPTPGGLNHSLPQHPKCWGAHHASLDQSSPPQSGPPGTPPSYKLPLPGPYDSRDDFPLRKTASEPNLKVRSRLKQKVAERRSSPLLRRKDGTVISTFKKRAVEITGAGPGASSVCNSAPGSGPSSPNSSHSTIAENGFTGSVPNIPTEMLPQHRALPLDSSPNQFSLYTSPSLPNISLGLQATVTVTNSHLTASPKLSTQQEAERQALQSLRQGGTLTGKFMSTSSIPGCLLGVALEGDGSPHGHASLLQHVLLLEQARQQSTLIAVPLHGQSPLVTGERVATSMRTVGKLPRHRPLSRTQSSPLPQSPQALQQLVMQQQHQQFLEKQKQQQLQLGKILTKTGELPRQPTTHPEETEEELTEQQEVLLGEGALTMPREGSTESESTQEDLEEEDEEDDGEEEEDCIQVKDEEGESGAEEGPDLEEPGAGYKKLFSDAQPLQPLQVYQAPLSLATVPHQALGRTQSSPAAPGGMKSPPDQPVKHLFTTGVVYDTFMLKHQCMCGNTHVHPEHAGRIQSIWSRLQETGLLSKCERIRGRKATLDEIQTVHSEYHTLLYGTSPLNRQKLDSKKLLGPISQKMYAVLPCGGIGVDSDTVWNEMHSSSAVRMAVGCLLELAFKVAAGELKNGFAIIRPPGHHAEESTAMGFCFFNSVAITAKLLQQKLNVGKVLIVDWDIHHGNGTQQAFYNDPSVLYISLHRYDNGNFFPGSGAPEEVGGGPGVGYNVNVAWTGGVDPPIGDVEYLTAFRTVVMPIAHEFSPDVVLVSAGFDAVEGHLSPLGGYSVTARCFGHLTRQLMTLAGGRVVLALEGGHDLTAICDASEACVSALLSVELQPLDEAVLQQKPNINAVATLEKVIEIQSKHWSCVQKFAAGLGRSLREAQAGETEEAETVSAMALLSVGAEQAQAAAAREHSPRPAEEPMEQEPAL
Sequence of Histone deacetylase 1 (Q13547 whole entry): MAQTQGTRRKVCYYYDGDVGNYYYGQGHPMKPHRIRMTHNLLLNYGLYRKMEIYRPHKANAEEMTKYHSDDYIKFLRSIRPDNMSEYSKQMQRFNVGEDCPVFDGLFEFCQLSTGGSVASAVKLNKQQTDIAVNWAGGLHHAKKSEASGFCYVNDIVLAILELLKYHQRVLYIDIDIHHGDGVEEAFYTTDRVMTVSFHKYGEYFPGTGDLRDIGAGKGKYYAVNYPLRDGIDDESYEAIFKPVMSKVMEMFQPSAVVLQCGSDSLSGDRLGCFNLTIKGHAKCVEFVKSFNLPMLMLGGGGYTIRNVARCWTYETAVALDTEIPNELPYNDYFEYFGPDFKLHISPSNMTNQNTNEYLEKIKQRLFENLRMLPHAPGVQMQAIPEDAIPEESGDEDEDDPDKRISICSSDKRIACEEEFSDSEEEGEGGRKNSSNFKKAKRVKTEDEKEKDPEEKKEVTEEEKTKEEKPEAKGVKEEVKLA
Sequence of Histone deacetylase 3 (O15379 whole entry): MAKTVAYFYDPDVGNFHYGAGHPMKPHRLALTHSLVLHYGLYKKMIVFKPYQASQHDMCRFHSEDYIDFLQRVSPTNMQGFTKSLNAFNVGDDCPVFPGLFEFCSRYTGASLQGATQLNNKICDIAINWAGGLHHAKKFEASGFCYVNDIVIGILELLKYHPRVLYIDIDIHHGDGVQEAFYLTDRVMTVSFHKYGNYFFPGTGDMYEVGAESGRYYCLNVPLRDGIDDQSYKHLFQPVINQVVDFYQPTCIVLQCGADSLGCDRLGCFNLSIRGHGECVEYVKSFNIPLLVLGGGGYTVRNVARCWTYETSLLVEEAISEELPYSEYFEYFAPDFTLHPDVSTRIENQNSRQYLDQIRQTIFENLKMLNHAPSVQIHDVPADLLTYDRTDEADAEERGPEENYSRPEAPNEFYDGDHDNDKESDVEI

For the compound `CCCC(=O)O` [BUTYRIC ACID], the negative logarithm of the IC50 (pIC50) is < 2.70 at Histone deacetylase 4; 4.92 at Histone deacetylase 2; 4.80 at Histone deacetylase 1; < 2.70 on Histone deacetylase 9; 4.82 on Histone deacetylase 8; < 2.70 on Histone deacetylase 5. The pIC50 was < 2.70 in data set [2], < 2.70 at Histone deacetylase 7 and 5.05 on Histone deacetylase 3. Moreover, the inhibition entry (in the data set filed under Mus musculus; in data set [1]) was “inactive” throughout.
Take `CCCC(=O)NO` [BUTYRYLHYDROXAMIC ACID]: the pIC50 on Histone deacetylase 4 is < 2.70; on Histone deacetylase 2, 5.05; at Histone deacetylase 1, 5.15; at Histone deacetylase 9, < 2.70; at Histone deacetylase 8, 4.59; on Histone deacetylase 5 it was 3.44. For the same compound, the negative-log IC50 (pIC50) was 5.70 in data set [2], < 3.00 at Histone deacetylase 7 and 5.00 on Histone deacetylase 3. The inhibition entry (in the data set listed under Mus musculus; in [1]) was “Active” throughout.
On to `O=C(CCCc1ccccc1)NO` [PHENYLBUTYRYLHYDROXAMIC ACID], for which the pIC50 was 3.85 on Histone deacetylase 4; 6.22 at Histone deacetylase 2; 3.37 at Histone deacetylase 9; 5.40 on Histone deacetylase 8; 4.60 at Histone deacetylase 5; 6.30 in data set [2]. Besides, the inhibition result (in the data set listed under Mus musculus; in [1]) was “Active” in each case.
In the case of `CCCC(CCC)C(=O)O` [VALPROIC ACID], the negative logarithm of the IC50 (pIC50) is < 2.70 on Histone deacetylase 4; 4.41 at Histone deacetylase 1; < 2.70 on Histone deacetylase 9; < 2.70 at Histone deacetylase 5; < 2.70 in data set [2]; < 2.70 on Histone deacetylase 7. In addition, the inhibition result (in the data set listed under Mus musculus; in data set [1]) was “inactive” each time. Moreover, the Activity result in the data set listed under Xenopus laevis [3], in the data set listed under Xenopus laevis [4] and in the data set listed under Xenopus laevis [5] was “Toxic” throughout.

These data come from ChEMBL document CHEMBL1671826, “Effect of Inhibiting Histone Deacetylase with Short-Chain Carboxylic Acids and Their Hydroxamic Acid Analogs on Vertebrate Development and Neuronal Chromatin” (ACS Med Chem Lett, 2011).
